From ChEMBL document CHEMBL1212775, “A novel class of meso-tetrakis-porphyrin derivatives exhibits potent activities against hepatitis C virus genotype 1b replicons in vitro” (Antimicrob Agents Chemother, 2010)

Experiments:
Hepatitis C virus [1] = assay: Antiviral activity against Hepatitis C virus genotype 1b Con1 infected in human Huh-luc/neo-ET replicon cells assessed as reduction of replicon luciferase signal after 72 hrs by luciferase reporter assay; assay type: functional, organism-based, Hepacivirus hominis
Procedure, shortened: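 Replicon cells grown without G418, seeded at 5 × 10^3 per well, treated next day in duplicate with serial dilutions (DMSO control) at 37°C for 72 h. After a PBS wash, cells lysed in ice-cold passive lysis reagent and firefly luciferase RLU read as percent of compound-free control. EC50 by nonlinear regression of the dose-effect curve.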

CCRF-CEM = assay: Mitochondrial DNA toxicity in human CEM cells; assay type: cell-based
Procedure, shortened: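 CEM cell lysates slot-blotted and hybridized with an mtDNA-specific probe, then reprobed with an Alu probe as internal control. Bands quantified by autoradiography and densitometry.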

MT2 = assay: Cytotoxicity against human MT2 cells after 5 days by colorimetry; assay type: cell-based; settings: MT2, 120 h
Procedure, shortened: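 Uninfected MT-2 cells coincubated with compounds for 5 days. Cytotoxicity by colorimetric quantitation.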

[2] = Cytotoxicity against human HuH7 cells by luminescence based cell viability assay; design: species or system Huh-7
Procedure, shortened: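 Exponentially growing Huh-7 cells seeded at 1 × 10^4 per well and incubated with compounds for 3 days. Viability read by CellTiter-Glo luminescence, used for dark compounds that interfere with methylene blue absorbance at 595 nm. CC50 derived.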

[3] = Cytotoxicity against human Huh-7 cells by luminescence based cell viability assay
[4] = test system: Human immunodeficiency virus 1; assay: Antiviral activity against Human immunodeficiency virus 1 3B virus infected in human MT2 cells assessed as inhibition of virus-induced cytopathic effect by colorimetry; assay type: functional, organism-based
Procedure, shortened: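 MT-2 cells, 1 × 10^3 per well in triplicate, infected with HIV-1 IIIB at 0.1 TCID50/cell and cultured with compounds. Viral CPE quantified by MTT colorimetry after 5 days to estimate EC50.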

Hepatitis B virus = assay: Antiviral activity against Hepatitis B virus infected in human 2.2.15 cells assessed as reduction of […] after 72 hrs by southern DNA hybridization method; assay type: functional, organism-based; settings: HepG2 2.2.15, 72 h
Hepatitis C virus [5] = assay: Antiviral activity against Hepatitis C virus genotype 1b Con1 infected in human Huh-luc/neo-ET replicon cells assessed as reduction of replicon luciferase signal after 72 hrs by luciferase reporter assay in presence of 5% fetal bovine serum; assay type: functional, organism-based, Hepacivirus hominis
Procedure, shortened: (§1)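 Huh-luc/neo-ET cells without G418, incubated with serially diluted compounds in medium containing 5%, 10%, 20% or 40% (vol/vol) FBS. Firefly luciferase read after 72 h. EC50 from dose-effect curves. The 0% value is a theoretical EC50 extrapolated from the plot of EC50 versus serum level. Means ± SD of three independent experiments.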

Cytochrome c = Cytochrome c (Homo sapiens, UniProt P99999); assay: Binding affinity to Cytochrome C
Hepatitis C virus [6] = assay: Antiviral activity against Hepatitis C virus genotype 1b Con1 infected in human Huh-luc/neo-ET replicon cells assessed as reduction of replicon luciferase signal after 72 hrs by luciferase reporter assay in presence of 0% fetal bovine serum; assay type: functional, organism-based, Hepacivirus hominis; procedure, shortened: as §1
Hepatitis C virus [7] = assay: Antiviral activity against Hepatitis C virus genotype 1b Con1 infected in human Huh-luc/neo-ET replicon cells assessed as reduction of replicon luciferase signal after 72 hrs by luciferase reporter assay in presence of 20% fetal bovine serum; assay type: functional, organism-based, Hepacivirus hominis; procedure, shortened: as §1
Hepatitis C virus [8] = assay: Antiviral activity against Hepatitis C virus genotype 1b Con1 infected in human Huh-luc/neo-ET replicon cells assessed as reduction of replicon luciferase signal after 72 hrs by luciferase reporter assay in presence of 40% fetal bovine serum; assay type: functional, organism-based, Hepacivirus hominis; procedure, shortened: as §1
Hepatitis C virus [9] = assay: Antiviral activity against Hepatitis C virus genotype 1b Con1 infected in human Huh-luc/neo-ET replicon cells assessed as reduction of replicon luciferase signal after 72 hrs by luciferase reporter assay in presence of 10% fetal bovine serum; assay type: functional, organism-based, Hepacivirus hominis; procedure, shortened: as §1
Hepatitis C virus [10] = assay: Antiviral activity against Hepatitis C virus genotype 2a JFH1 infected in human YSGR-JFH replicon cells assessed as inhibition of virus RNA level after 72 hrs by quantitative RT-PCR; assay type: functional, organism-based, Hepacivirus hominis; settings: subtype 2a JFH1, 72 h
Procedure, shortened: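 YSGR-JFH genotype 2a subgenomic replicon cells (maintained with 400 μg/ml G418), 1 × 10^5 per well, incubated with DMSO, serially varied compound, or IFN-α-2a for 72 h. HCV RNA by qRT-PCR normalized to β-actin, as percent of mock-treated control. Mean ± SD of three independent experiments.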

Chain of Cytochrome c (P99999 whole entry): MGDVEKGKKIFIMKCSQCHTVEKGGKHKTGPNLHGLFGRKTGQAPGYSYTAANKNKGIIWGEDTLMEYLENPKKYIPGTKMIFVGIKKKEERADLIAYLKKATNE

Row | Structure (SMILES) | EC50 (Hepatitis C virus [1]) | IC50 (CCRF-CEM) | CC50 (MT2) | CC50 [2] | CC50 [3] | EC50 [4] | EC50 (Hepatitis B virus) | EC50 (Hepatitis C virus [5]) | Kd (Cytochrome c) | EC50 (Hepatitis C virus [6]) | EC50 (Hepatitis C virus [7]) | EC50 (Hepatitis C virus [8]) | EC50 (Hepatitis C virus [9]) | EC50 (Hepatitis C virus [10])
1 | O=C(O)c1cc(C(=O)O)cc(-c2c3nc(c(-c4cc(C(=O)O)cc(C(=O)O)c4)c4ccc([nH]4)c(-c4cc(C(=O)O)cc(C(=O)O)c4)c4nc(c(-c5cc(C(=O)O)cc(C(=O)O)c5)c5ccc2[nH]5)C=C4)C=C3)c1 | 13.6 µM | 25 µM | > 50 µM | > 50 µM | > 50 µM | > 100 µM |  |  |  |  |  |  |  | 
2 | O=C(O)CNC(=O)c1ccc(-c2ccc(-c3c4nc(c(-c5ccc(-c6ccc(C(=O)NCC(=O)O)cc6)cc5)c5ccc([nH]5)c(-c5ccc(-c6ccc(C(=O)NCC(=O)O)cc6)cc5)c5nc(c(-c6ccc(-c7ccc(C(=O)NCC(=O)O)cc7)cc6)c6ccc3[nH]6)C=C5)C=C4)cc2)cc1 | 0.148 µM | > 50 µM | 13 µM | > 50 µM | > 50 µM | 1.5 µM | > 20 µM |  |  |  |  |  |  | 
3 | O=C(O)CNC(=O)c1cc(C(=O)NCC(=O)O)cc(-c2ccc(-c3c4nc(c(-c5ccc(-c6cc(C(=O)NCC(=O)O)cc(C(=O)NCC(=O)O)c6)cc5)c5ccc([nH]5)c(-c5ccc(-c6cc(C(=O)NCC(=O)O)cc(C(=O)NCC(=O)O)c6)cc5)c5nc(c(-c6ccc(-c7cc(C(=O)NCC(=O)O)cc(C(=O)NCC(=O)O)c7)cc6)c6ccc3[nH]6)C=C5)C=C4)cc2)c1 | > 12.5 µM | 12.5 µM | 15 µM | 12.5 µM | > 50 µM | 1.05 µM | > 10 µM |  |  |  |  |  |  | 
4 | O=C(O)c1ccc(-c2ccc(-c3c4nc(c(-c5ccc(-c6ccc(C(=O)O)cc6)cc5)c5ccc([nH]5)c(-c5ccc(-c6ccc(C(=O)O)cc6)cc5)c5ccc([nH]5)c(-c5ccc(-c6ccc(C(=O)O)cc6)cc5)c5nc3C=C5)C=C4)cc2)cc1 | 0.877 µM | 6 µM | 25 µM | 32.2 µM | 18.6 µM | > 25 µM | > 10 µM | 0.633 µM | 17 µM | 0.38 µM | 1.21 µM | 1.48 µM | 0.877 µM | 
5 | O=C(O)CNC(=O)c1ccc(-c2c3nc(c(-c4ccc(C(=O)NCC(=O)O)cc4)c4ccc([nH]4)c(-c4ccc(C(=O)NCC(=O)O)cc4)c4nc(c(-c5ccc(C(=O)NCC(=O)O)cc5)c5ccc2[nH]5)C=C4)C=C3)cc1 | 1.8 µM | 15 µM | 3.2 µM | > 50 µM | 27 µM | > 25 µM | > 10 µM |  |  |  |  |  |  | 
6 | COC(=O)[C@H](CC(=O)O)NC(=O)c1cc(C(=O)N[C@@H](CC(=O)O)C(=O)OC)cc(-c2ccc(-c3c4nc(c(-c5ccc(-c6cc(C(=O)N[C@@H](CC(=O)O)C(=O)OC)cc(C(=O)N[C@@H](CC(=O)O)C(=O)OC)c6)cc5)c5ccc([nH]5)c(-c5ccc(-c6cc(C(=O)N[C@@H](CC(=O)O)C(=O)OC)cc(C(=O)N[C@@H](CC(=O)O)C(=O)OC)c6)cc5)c5nc(c(-c6ccc(-c7cc(C(=O)N[C@@H](CC(=O)O)C(=O)OC)cc(C(=O)N[C@@H](CC(=O)O)C(=O)OC)c7)cc6)c6ccc3[nH]6)C=C5)C=C4)cc2)c1 | 2.5 µM | 10 µM | > 25 µM | 12.5 µM |  | 4.1 µM | > 10 µM |  | 1.7 µM |  |  |  |  | 
7 | O=C(O)c1ccc(-c2c3nc(c(-c4ccc(C(=O)O)cc4)c4ccc([nH]4)c(-c4ccc(C(=O)O)cc4)c4ccc([nH]4)c(-c4ccc(C(=O)O)cc4)c4nc2C=C4)C=C3)cc1 | 0.243 µM | > 50 µM | > 25 µM | > 50 µM | > 50 µM | > 25 µM | > 10 µM | 0.124 µM | 0.95 µM | 0.0482 µM | 0.513 µM | 0.948 µM | 0.243 µM | 1.9 µM
8 | O=C(O)c1cccc(-c2ccc(-c3c4nc(c(-c5ccc(-c6cccc(C(=O)O)c6)cc5)c5ccc([nH]5)c(-c5ccc(-c6cccc(C(=O)O)c6)cc5)c5nc(c(-c6ccc(-c7cccc(C(=O)O)c7)cc6)c6ccc3[nH]6)C=C5)C=C4)cc2)c1 | 0.764 µM | 22 µM | > 25 µM | 13 µM | 42.3 µM | > 25 µM | > 20 µM |  |  |  |  |  |  | 
